Screening results as filed in PubChem.
TRPC6 inhibitor: mouse TRPC6 channel inhibition. HEK293-TRPC6, membrane potential dye, ACh-evoked depolarization; hits give low values. B-score at 10 µM. 310,000 tested, 1.1% active;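 active = B-score under library mean minus 3 SD, initial fluorescence not abnormally high, positive integrated signal ratio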;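 note: B-score derived from integrated fluorescence ratio over the kinetic read; more negative B-score means stronger inhibition of depolarization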
TRPC4 inh: blocks the mouse TRPC4 cation channel | Q9QUQ5 | HEK293 TRPC4beta/mu-opioid, DAMGO-evoked Fluo4 calcium flux; hits give low values | B-score at 10 µM | 300,000 tested, 0.39% active | AID 2247;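 active = B-score over 3 SD under the library average, no early fluorescence shift, positive overall ratio signal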
Target sequence (Q9QUQ5 whole entry, looked up): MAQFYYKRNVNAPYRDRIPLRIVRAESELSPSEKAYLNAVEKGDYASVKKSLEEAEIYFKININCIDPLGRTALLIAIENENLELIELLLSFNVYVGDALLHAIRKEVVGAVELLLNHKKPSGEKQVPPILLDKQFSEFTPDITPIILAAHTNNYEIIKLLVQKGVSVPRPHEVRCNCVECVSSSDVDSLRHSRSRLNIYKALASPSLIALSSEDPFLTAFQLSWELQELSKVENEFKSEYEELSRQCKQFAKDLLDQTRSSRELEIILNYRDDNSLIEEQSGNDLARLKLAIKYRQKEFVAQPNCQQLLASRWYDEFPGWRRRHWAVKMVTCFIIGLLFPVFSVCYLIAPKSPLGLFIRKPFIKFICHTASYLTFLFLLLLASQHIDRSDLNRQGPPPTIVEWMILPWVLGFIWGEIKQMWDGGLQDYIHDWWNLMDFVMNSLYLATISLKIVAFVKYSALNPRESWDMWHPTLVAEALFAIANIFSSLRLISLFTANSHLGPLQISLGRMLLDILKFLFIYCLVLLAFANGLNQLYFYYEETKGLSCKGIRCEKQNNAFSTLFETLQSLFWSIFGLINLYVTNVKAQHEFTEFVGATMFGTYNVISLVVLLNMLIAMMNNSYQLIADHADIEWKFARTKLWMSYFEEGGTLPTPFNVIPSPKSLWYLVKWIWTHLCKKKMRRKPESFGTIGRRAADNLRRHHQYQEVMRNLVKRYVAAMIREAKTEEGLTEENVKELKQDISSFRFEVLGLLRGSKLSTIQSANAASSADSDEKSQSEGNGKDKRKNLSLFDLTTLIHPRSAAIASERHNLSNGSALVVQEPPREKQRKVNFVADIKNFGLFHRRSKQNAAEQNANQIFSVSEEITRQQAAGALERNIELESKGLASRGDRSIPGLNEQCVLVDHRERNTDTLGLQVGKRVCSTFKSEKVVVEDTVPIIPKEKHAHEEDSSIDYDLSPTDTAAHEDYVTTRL
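Test system – stable TRPC4beta/mu-opioid receptor HEK293 cells · Probe or stimulus – DAMGO, a submaximal dose followed by a maximal one · Dosing – one concentration per compound · Signal – Fluo4 calcium fluorescence by kinetic imaging, 5 s 1 Hz baseline · Evaluation – per-well B score of integrated baseline-normalized Fluo4 ratio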
TRPC6 activator: activators of mouse TRPC6 channel. 310,000 tested, 0.13% active. B-score at 10 µM. HEK293-TRPC6 membrane potential dye fluorescence; hits give high values;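 active = B-score of the integrated fluorescence ratio above library mean plus 3 SD, and starting fluorescence ratio within library mean plus 5 SD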;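 note: higher score means more depolarization so channel activation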
TRPC4 PAM: allosterically enhances the mouse TRPC4 cation channel; 310,000 tested, 0.42% active; B-score at 10 µM; HEK293 TRPC4beta/mu-opioid, DAMGO EC20, Fluo-4 Ca2+ flux; hits give high values; Q9QUQ5;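 active = B-score of calcium response area above 5 SD of library B-scores, with initial fluorescence ratio within 5 SD of library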
TRPC4 agonist: opens the mouse TRPC4 cation channel | Q9QUQ5 | HEK293 TRPC4beta/mu-opioid, Fluo4 calcium fluorescence; hits give high values | B-score at 10 µM | 310,000 tested, 0.49% active | AID 2237;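 active = B-score above 5 SD of library B-scores, and initial fluorescence ratio not above library mean plus 5 SD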;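 note: positive B-score marks a calcium rise read as TRPC4 activation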
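Assay system: HEK293 stable line with TRPC4beta plus mu-opioid receptor; schedule: 45 min room-temperature Fluo4 loading, 110 s read; technique: kinetic Fluo4 calcium fluorescence; evaluation: integrated baseline-normalised fluorescence ratio, converted to per-well B score; controls: buffer (low) and maximal DAMGO (high)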
Numbers stand for hits; . = inactive. Rows were chosen to be rich in hits. Some 2.3% of all compounds tested hit in one or more screens of this group.

SMILES	TRPC6 inhibitor	TRPC4 inh	TRPC6 activator	TRPC4 PAM	TRPC4 agonist
C=CS(=O)(=O)c1sc(Cl)c(N2CCOCC2)c1[N+](=O)[O-]	.	-6	.	.	.
COC(=O)CCCNC(=O)c1ccc(OC2CCN(CCc3ccccc3)CC2)cc1	.	.	.	.	79
NNC(=O)C(=O)Nc1ccc(Cl)c(Cl)c1	.	.	.	.	.
Cc1cc(NCc2ccccc2)n2ncc(-c3ccccc3)c2n1	.	.	.	.	.
CN(C)CC/C=C1/c2ccccc2CS(=O)(=O)c2ccccc21	.	.	.	.	.
O=C(CC1S/C(=N\S(=O)(=O)c2ccccc2)N(c2ccccc2)C1=O)Nc1ccc(F)cc1 (stereo unspecified)	.	.	.	10	.
CN(C)CCn1c(=O)n(Cc2ccccc2)c(=O)c2c3c(sc21)CCCCC3	.	.	.	.	.
CC(=O)Nc1ccc(CN2CCCC(C(=O)c3cccc(C(F)(F)F)c3)C2)cc1 (stereo unspecified)	.	.	.	.	88
N=c1c(C(=O)NC2CCCCC2)cc2c(=O)n3ccccc3nc2n1CCc1ccccc1	-4.99	.	.	.	.
Cc1ccc(C(=O)NCc2ccccn2)cc1Cl	.	.	.	10	.
COc1ccccc1Nc1nc(NCCO)c2ccccc2n1	.	.	.	.	.
N#Cc1cccc2c1-c1ccccc1/C2=N/NC(N)=O	.	-6	.	.	.
CCCN1CCC(NC(=O)Nc2ccccc2C(=O)OC)CC1	.	.	.	.	71
CCCN(CCC)CCCNC(=O)c1cn(CC)c2ccc(S(=O)(=O)N3CCOCC3)cc2c1=O	.	.	.	.	45
CCCCn1c(NC(=O)c2ccccc2)nc2ccccc21	.	-6	.	52	.
CC(=O)N1CCN(Cc2nc3scc(-c4ccccc4)c3c(=O)[nH]2)CC1	.	.	.	.	.
CCOC(=O)c1c(CN2CCN(C)CC2)n(-c2ccccc2)c2cc(Br)c(O)cc12	.	.	.	.	.
CCOC(=O)C1CCCN(S(=O)(=O)c2ccc(Cl)nc2)C1 (stereo unspecified)	.	.	.	.	.
Cc1csc2ncnc(N3CCN(C(=S)Nc4ccc(C(F)(F)F)cc4)CC3)c12	.	.	.	.	.
CN(C)CCNC(=O)c1ccccc1	.	.	.	.	.
CCCCCCc1cc2cc(-c3nnc(-c4ccccc4O)o3)c(=O)oc2cc1O	.	.	.	25	.
Cc1nc(N)nc(C)c1Cc1ccccc1	.	.	.	.	.
CC(=O)Nc1ccc(NC(=O)C(C)OC(=O)CCC2CCCC2)cc1 (stereo unspecified)	.	.	.	.	.
Cc1ccc(/C=C2\SC(N3CCCCC3)=NC2=O)cc1	.	.	.	12	.
Cc1ccc(C)c(NC2CCCCC2NS(=O)(=O)c2ccccc2)c1 (stereo unspecified)	.	.	.	.	.
SMILES	TRPC6 inhibitor	TRPC4 inh	TRPC6 activator	TRPC4 PAM	TRPC4 agonist
COc1cc(OC)c2c(-c3ccccc3)cc(=O)oc2c1C(CCN1CCN(c2ccccc2)CC1)c1ccc(N(C)C)cc1 (stereo unspecified)	.	.	.	.	.
Cc1ccc2[nH]c3c(N4CCc5ccccc5C4)ncnc3c2c1	.	.	.	.	76
C1CCN(c2nc(N3CCCC3)nc(N3CCNCC3)n2)C1	.	.	.	16	.
Cc1cc(N2CCN(C)CC2)nc2ccc(NC(=O)c3ccccc3F)cc12	.	.	.	.	.
CN1CCN(c2ccc(S(=O)(=O)N3CCCCC3)cc2NC(=O)c2ccc(C#N)cc2)CC1	.	.	.	11	.
CN(C)N(Cc1ccccc1)C(=O)C(O)(c1ccccc1)c1ccccc1	.	.	.	.	.
C/C(=N\N(c1ccccc1)c1ccccc1)c1ccc(N)cc1	.	.	.	24	.
CC(C)(C)C(=O)NC(=S)NNC(=O)C(c1ccccc1)c1ccccc1	.	.	.	.	304
COc1ccc(N(C(=O)c2snc(C(N)=O)c2N)C(C(=O)NC2CCCC2)c2ccc(F)cc2)c(OC)c1 (stereo unspecified)	.	.	.	.	.
Cc1ccc(C)c(NC(=O)c2cc(=O)c3ccccc3o2)c1	.	.	.	12	.
OCC1(CC2CCCCO2)CCN(Cc2ccccc2-c2ccco2)CC1 (stereo unspecified)	.	.	.	.	75
CC(=O)c1cccc(N(C(=O)CNC(=O)c2ccco2)C(C(=O)NCC2CCCO2)c2ccccc2)c1 (stereo unspecified)	.	.	.	11	.
CCCCN(CC)CCNC(=O)CCC(=O)Nc1ccc2nc(N3CCN(C)CC3)cc(C)c2c1	.	.	.	.	118
CCCN1Cc2cccc(C(=O)N3CCN(c4cc(Cl)ccc4C)CC3)c2C1=O	.	.	.	15	.
CCn1c(=O)cc(OCC(=O)N2CCN(c3cccc(C(F)(F)F)c3)CC2)c2ccccc21	.	.	.	11	.
CCc1ccc(NC(=O)N(CCN(C)C)C(C)c2cccnc2)cc1 (stereo unspecified)	.	.	.	.	72
CCOC(=O)N1CCC(=NNC(=O)COc2ccc(OC)cc2)CC1	.	.	.	.	.
COc1ccc(NC(=S)N(CCCN2CCN(C)CC2)Cc2cccs2)cc1	.	.	.	.	.
O=C(N/N=C/c1sc(N2CCOCC2)nc1-c1ccccc1)c1ccc(O)cc1	.	.	.	.	.
CC(=O)Nc1ccc(C(=O)Nc2ccc3c(c2)OCCO3)cc1	.	.	.	.	.
COC(=O)c1cc(N2CCN(C)CC2)nc2ccccc12	.	.	.	17	.
N/C(=N\OC(=O)C1CCCCC1)c1ccc(Cl)cc1	.	.	.	.	.
O=C(NCCCN1CCCC1=O)c1ccc(CNS(=O)(=O)c2ccc(F)cc2)cc1	.	.	.	37	.
NC(=O)c1nsc(C(=O)N(Cc2ccc(F)cc2)C(C(=O)NC2CCCC2)c2ccco2)c1N (stereo unspecified)	.	-7	.	.	.
CN(C)c1ccc(C(=S)N2CCN(c3ccc([N+](=O)[O-])cc3)CC2)cc1	.	.	.	19	.
SMILES	TRPC6 inhibitor	TRPC4 inh	TRPC6 activator	TRPC4 PAM	TRPC4 agonist
COc1ccc(-c2csc(-c3cccs3)n2)c(OC)c1	.	.	.	.	.
Cc1ccc(NC(=O)CCCc2ccccc2)nc1	.	.	.	.	.
CN1CCN(C(=O)Nc2ccccc2)CC1	.	.	.	.	.
Cc1cccc(C)c1-n1c(C)nn(CC#N)c1=O	.	.	.	.	.
O=C(CCN1CCN(Cc2ccccc2)CC1)Nc1ccc(OCc2ccccc2)cc1	.	.	.	15	.
CCN1CCN(CC(=O)N2c3ccccc3Sc3ccccc32)CC1	.	.	.	.	.
NC(=O)c1nsc(C(=O)N(c2ccccc2)C(C(=O)NCC2CCCO2)c2ccc3ncccc3c2)c1N (stereo unspecified)	.	.	.	.	.
OC1(c2ccccc2)CN(c2ccccc2)C2=[N+]1CCS2 (stereo unspecified)	.	-9	.	.	72
CCOc1ccc2ccccc2c1CNCCc1ccc(S(N)(=O)=O)cc1	.	-6	.	.	.
